{"source": "ChEMBL document CHEMBL3120138", "about": "“Glucocorticoid receptor modulators informed by crystallography lead to a new rationale for receptor selectivity, function, and implications for structure-based design” (J Med Chem, 2014)", "key": {"[1]": {"test": "Volume of distribution in Sprague-Dawley rat at 3 mg/kg, iv", "assay_type": "ADME, organism-based", "design": "dose 3 mg/kg, route intravenous", "conditions": "in vivo", "method_in_brief": "(§1)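 Cannulated male Sprague-Dawley rats, fasted overnight, given a single 3 mpk dose at t = 0. The iv vehicle was 20% microemulsion/80% DI water and the po vehicle CMC/tween in DI water. Plasma was analysed for parent compound by LC/MS-MS, and exposure, half-life, Vd, clearance and bioavailability were calculated.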"}, "[2]": {"test": "Oral bioavailability in Sprague-Dawley rat at 3 mg/kg", "assay_type": "ADME, organism-based", "conditions": "in vivo", "method_in_brief": "as §1"}, "Rattus norvegicus [3]": {"system": "Rattus norvegicus", "test": "Antiinflammatory activity in Lewis rat collagen-induced arthritis model assessed as reduction of paw diameter AUC at 3 to 30 mg/kg, po administered for 15 days measured during compound dosing", "assay_type": "functional, organism-based", "method_in_brief": "(§2)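 Female Lewis rats received collagen injected at the tail base, and disease developed over 14 d. Responding rats (groups of n = 10) were then dosed orally once daily for the next 15 d. Ankle/paw diameter was measured throughout the live phase and summarised as AUC. Hindpaw histology was scored blind from 0 (normal) to 5 (vehicle-level). Statistics used Student's t test vs vehicle, p < 0.01.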"}, "Rattus norvegicus [4]": {"system": "Rattus norvegicus", "test": "Antiinflammatory activity in Lewis rat collagen-induced arthritis model assessed as reduction of pannus at 30 mg/kg, po administered for 15 days", "assay_type": "functional, organism-based", "design": "dose 30 mg/kg", "method_in_brief": "as §2"}, "Rattus norvegicus [5]": {"system": "Rattus norvegicus", "test": "Antiinflammatory activity in Lewis rat collagen-induced arthritis model assessed as reduction of cartilage damage at 30 mg/kg, po administered for 15 days", "assay_type": "functional, organism-based", "design": "dose 30 mg/kg", "method_in_brief": "as §2"}}, "note": "The source made the active and inactive calls. No cut-off for these calls is given here.", "data": [{"smiles": "CC/C(=C1\\c2ccccc2OCc2cccc(OC)c21)c1cccc(NS(C)(=O)=O)c1", "values": [{"measurement": "Vd", "setting": "[1]", "value": 7, "unit": "L/kg"}, {"measurement": "bioavailability", "setting": "[2]", "value": 100, "unit": "%"}, {"measurement": "Activity", "setting": "Rattus norvegicus [3]", "value": "Active"}, {"measurement": "Activity", "setting": "Rattus norvegicus [4]", "value": "Active"}, {"measurement": "Activity", "setting": "Rattus norvegicus [5]", "value": "Active"}]}]}
